The sample as a whole holds a higher share of hits than the screen did.
H69AR inhibit = proliferation blockers of H69AR lung cancer cells, primary screen, cell-based, human, 86K library; 85,000 tested, 6% active; H69AR lung tumor viability, ATP luminescence, 72 h; hits give low values; viability, % at 10 µM;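 active = viability at or below 40%; inactive = viability above 40%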;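 note: multidrug resistant small cell line overexpressing MRP-1 efflux transporter; 100% = mean luminescence of untreated control wells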
HCT116 PTEN-null = growth suppression of PTEN-null HCT116, primary screen, cell-based, CellTiter-Glo; 140,000 tested, 1.2% active; AID 827, 2007; HCT116 PTEN-null viability, 60 h; hits give low values; viability, % at 10 µM;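 active = viability at or below a set limit, 4 SD under the median of all tested compounds, cut at about 3.7% in these data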;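 note: PTEN knockout HCT116 line with beta catenin targeted HCT116 as companion control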
Lung fibro prol = antiproliferative effect on LL 47 fibroblasts – human, LL 47 cells, CellTiter-Glo luminescence, primary screen; LL 47 human lung fibroblast viability, ATP luminescence; hits give low values; viability, % at 10 µM; 85,000 tested, 1.1% active;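 active = viability at or below 50% in the single dose screen; inactive = viability above 50%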;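 note: compound exposure lasted 72 h before the ATP readout; 100% = median luminescence of untreated cell-only wells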
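Benchmarks: Cell-only wells, no compound | Test system: LL 47 human lung fibroblasts, passage 12 or lower | Input: 1,150 cells/well | Measured by: CellTiter-Glo luminescence measuring cellular ATP | Medium: IMEM, 15% FBS supplement | Schedule: Overnight attachment after seeding, then 72 h compound exposure at 37 °C | Doses: Compound addition at 0.1% DMSO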
HUVEC inhibit = inhibitors of HUVEC proliferation, primary screen, cell-based, 384-well; CellTiter-Glo luminescence, 72 h; hits give low values; viability, % at 10 µM (by protocol); 86,000 tested, 1.1% active;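 active = viability at or below 30%; inactive = viability above 30%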;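 note: 100% = median luminescence of DMSO-only cell control wells on each plate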
HCT116 bCat-KO = primary screen for growth suppressors in beta-catenin knockout HCT116 cells (colon tumor, human); 140,000 tested, 1.5% active; HCT116 beta-catenin knockout viability, CellTiter-Glo, 60 h; hits give low values; viability, % at 10 µM;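 active = viability at or under a set limit, the compound median less 4 SD, cut at about 6% in these data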;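 note: 0% = Hyamine 1622 control at 20 µM and 100% = untreated cell control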
Numbers without * were called inactive; x = not tested or not shown.

SMILES | H69AR inhibit | HCT116 PTEN-null | Lung fibro prol | HUVEC inhibit | HCT116 bCat-KO
COC(=O)C1CCCN1S(=O)(=O)c1ccc2ccccc2c1 (centres undefined) | 33.2* | 54.0 | 90.5 | 100.4 | 58.0
Oc1ccc(CNc2ccccc2)c2cccnc12 | 35.6* | 5.5 | 88.5 | 71.5 | 7.4
N=c1c2c(-c3ccccc3)c(-c3ccccc3)n(Cc3ccccc3)c2ncn1CCO | 1.9* | 1.6* | 21.9* | 3.3* | 1.2*
CCN(c1cccc(C)c1)S(=O)(=O)c1ccc2c(c1)CCN2C(C)=O | 28.6* | 34.8 | 70.2 | 70.8 | 39.6
N#Cc1c(N)nc(SCC(=O)C23CC4CC(CC(C4)C2)C3)c(C#N)c1-c1ccc(Cl)cc1 | 15.7* | 79.4 | 76.6 | 53.0 | 65.4
O=C(Nc1ccc2c(c1)OCCO2)c1ccc(Cl)c([N+](=O)[O-])c1 | x | 65.8 | x | x | 50.8
COc1ccc(-c2nnc(SC(C)C(=O)NCc3ccc4c(c3)OCO4)n2Cc2ccco2)cc1 (centres undefined) | 88.0 | 65.5 | 107.4 | 91.8 | 72.2
O=C(c1ccc(COc2c(F)c(F)c(F)c(F)c2F)o1)N1CCN(Cc2ccc3c(c2)OCO3)CC1 | 28.3* | 76.2 | 92.9 | 94.3 | 85.3
COc1ccnc(NCc2cccnc2)c1C#N | x | 87.4 | x | x | 91.3
CC(C)NC(=S)NCc1cccnc1 | x | 92.5 | x | x | 95.4
C=CCn1c(SCC(=O)c2c(N)n(CCC)c(=O)n(C)c2=O)nc2sc(CC)cc2c1=O | 7.7* | 35.6 | 46.5* | 83.0 | 40.8
Cc1nnc2sc(-c3ccc(NC(=O)CSc4ccc(Cl)cc4)cc3)nn12 | 92.6 | 100.8 | 98.2 | 75.4 | 96.4
CCc1nnc(NC(=O)CCC(=O)N2CCN(C3c4ccccc4-c4ccccc43)CC2)s1 | x | 95.8 | x | x | 96.3
O=C(COC(=O)c1n[nH]c2ccccc12)NC(=O)NC12CC3CC(CC(C3)C1)C2 | 17.2* | 1.4* | 81.0 | 69.1 | 21.9
c1coc(CNc2nc(N3CCCCC3)nc3ccccc23)c1 | 5.3* | 28.7 | 81.3 | 55.8 | 23.5
Cc1ccc2nc(N(CCCN(C)C)C(=O)CCc3ccccc3)sc2c1 | x | 1.5* | x | x | 2.4*
CN1C(=O)NC(c2ccccc2)C2=C1CN(c1ccc3ccccc3c1)C2=O (centres undefined) | x | 94.7 | x | x | 94.1
N#CCCN(Cc1ccccc1)C(=S)Nc1ccccc1 | x | 104.2 | x | x | 95.9
CC1CCN(S(=O)(=O)c2ccc3c(c2)N(CC(=O)NCc2cccnc2)C(=O)CS3)CC1 | x | 91.4 | x | x | 95.5
CCOC(=O)C1=C(O)/C(=C\c2ccc(CNC(=O)C(=O)Nc3ccc(C)c(C)c3)o2)N=C1C | 97.7 | 99.7 | 90.7 | 99.3 | 92.4
Cc1nn(-c2cc(N3CCCC3)ccc2[N+](=O)[O-])c(=O)c2ccccc12 | 32.9* | 88.2 | 103.5 | 83.2 | 91.0
CC12CC(c3ccccc3O1)C(C(=O)NCc1ccccc1)C(=O)N2 (centres undefined) | 94.8 | 91.9 | 100.4 | 98.6 | 83.3
c1ccc(Oc2cccc(OCCCCN3CCCC3)c2)cc1 | x | 57.1 | x | x | 60.5
Cc1nc(-c2ccc(O)c(O)c2)cs1 | 44.6 | 10.2 | 74.2 | 68.6 | 9.8
Cc1cc2c(c(=O)n1Cc1cccnc1)C(c1cccs1)C(C#N)=C(N)O2 (centres undefined) | 31.6* | 93.9 | 97.0 | 92.0 | 107.3
SMILES | H69AR inhibit | HCT116 PTEN-null | Lung fibro prol | HUVEC inhibit | HCT116 bCat-KO
COc1ccc(C(=O)C(CCC(CNC(C)(C)C)C(=O)c2ccc(OC)cc2)CNC(C)(C)C)cc1 (centres undefined) | x | 1.2* | x | x | 1.0*
COc1cc(NC(=O)COC(=O)/C=C/c2c(C)nn(C3CCS(=O)(=O)C3)c2Cl)cc(OC)c1OC (centres undefined) | x | 89.7 | x | x | 77.5
CCC(C)(C(=O)Nc1ccccc1C)N(C(=O)CNC(C)=O)c1ccccc1C (centres undefined) | x | 96.5 | x | x | 94.1
[O-][n+]1onc2c1CCc1nnc(-c3ccccc3)cc1-2 | 35.5* | 69.7 | 89.5 | 105.0 | 72.5
Oc1ccc2ccccc2c1N=Nc1ccccn1 | x | 2.6* | x | x | 2.4*
CCOC(=O)Cc1csc(NC(=O)c2ccc(Cl)nc2)n1 | 28.7* | 53.3 | 96.3 | 82.8 | 60.6
COc1ccc(CN(C)C2CCCCC2)cc1 | 86.1 | 90.6 | 102.1 | 102.1 | 100.0
CC(=O)C1=C(C)NC(SCC(=O)c2ccc(-c3ccccc3)cc2)=C(C#N)C1c1cccnc1 (centres undefined) | 6.2* | 18.0 | 77.2 | 59.0 | 21.0
Cc1ccc(S/C=C\C(=O)c2ccccc2)cc1 | 1.2* | 71.2 | 70.5 | 28.6* | 12.8
CCc1c(C)c(C#N)c2nc3ccccc3n2c1NCc1ccco1 | 35.6* | 76.8 | 91.8 | 85.0 | 82.8
O=c1cc(-c2c(F)c(F)c(F)c(F)c2F)oc2ccccc12 | x | x | x | x | 2.2*
CC(=O)[C@@]1(O)CC[C@H]2[C@@H]3CCC4=CC(=O)CC[C@]4(C)[C@H]3[C@@H](O)C[C@@]21C | 91.7 | 97.1 | 93.5 | 97.0 | 88.5
Cc1sc(NC(=O)c2ccco2)c(C(c2cccnc2)N2CCC(C)CC2)c1C (centres undefined) | 83.2 | 28.4 | 87.0 | 89.8 | 14.6
COc1cc(Cl)c(C)cc1NC(=O)COC(=O)/C=C/c1c(C)nn(C2CCS(=O)(=O)C2)c1Cl (centres undefined) | 32.8* | 81.7 | 65.0 | 56.4 | 86.3
CCN(CC)C(=O)c1cccc2c1C(=O)c1ccccc1-2 | 91.8 | 96.5 | 95.5 | 103.8 | 94.3
COc1cc(/C=N/N(C)c2ccccc2)cc(Cl)c1O | 15.8* | 63.8 | 84.8 | 36.1 | 61.0
COC(=O)/C=c1/s/c(=C(\C#N)C(=O)NCc2ccco2)n(-c2ccc(C)cc2)c1=O | 99.7 | 96.3 | 104.5 | 95.8 | 89.0
COC(=O)[C@@]1(Cc2ccc(OC)cc2)[C@@H]2C(=CC(=O)[C@H]2CC(=O)C(=O)N(C)C)CN1C(=O)c1ccccc1 | x | 2.5* | x | x | 2.2*
O=C(c1ccc(Cn2cc(Cl)cn2)cc1)N1CCN(c2ccccc2)CC1 | 68.8 | 88.9 | 100.3 | 99.0 | 84.5
Cc1ccc(NC(=O)c2cc(NC(=O)c3ccco3)ccc2N2CCCCC2)cc1 | 26.3* | 74.8 | 47.9* | 68.1 | 70.5
ClC(Cl)(c1nnnn1-c1ccccc1)c1nnnn1-c1ccccc1 | x | 1.9* | x | x | 1.3*
Cc1ccc(-c2nc(SCC(=O)N(C)C3CCS(=O)(=O)C3)[nH]c2-c2ccc(C)cc2)cc1 (centres undefined) | x | 83.7 | x | x | 95.7
CCc1ccc(C2NC(=S)NC3=C2C(=O)N(c2ccccc2OC)C(c2ccc(CC)cc2)N3)cc1 (centres undefined) | x | 70.5 | x | x | 74.7
Cc1ccc(C)c(S(=O)(=O)C(C#N)c2nc3ccccc3nc2N2CC(C)OC(C)C2)c1 (centres undefined) | 38.6* | 77.8 | 86.0 | 69.8 | 74.4
CS(=O)(=O)c1cc([N+](=O)[O-])c(Sc2nc3ccccc3[nH]2)c([N+](=O)[O-])c1 | x | 80.4 | x | x | 82.4
Cc1c(C=O)c(C=O)c(C)n1Cc1ccccc1 | 38.5* | 9.3 | 47.8* | 51.2 | 10.2
CCOC(=O)N1CCC(NC(=O)c2cc3c(C)nc4ccccc4c3o2)CC1 | 57.5 | 84.4 | 103.3 | 80.3 | 85.4

Source: PubChem
